In ChEMBL document CHEMBL4373711, “Development of 3,5-Dinitrophenyl-Containing 1,2,4-Triazoles and Their Trifluoromethyl Analogues as Highly Efficient Antitubercular Agents Inhibiting Decaprenylphosphoryl-β-d-ribofuranose 2'-Oxidase” (J Med Chem, 2019):
In brackets after ≈: the same amount, converted by molar mass. Activity calls are given as the source filed them. The rule behind the calls is not given here.

What was measured:
[1] = tested on: A-431; assay: Cytotoxicity against human A431 cells assessed as reduction in cell viability after 48 hrs by CellTiter 96 aqueous one solution assay; type: cell-based; settings: A-431, 48 h
[2] = tested on: Candida albicans; assay: Antifungal activity against Candida albicans ATCC 24433 CCM 8320 at highest concentration measured after 24 to 48 hrs by alamar blue dye based broth microdilution assay; type: functional, organism-based
[3] = tested on: Trichophyton interdigitale; assay: Antifungal activity against Trichophyton interdigitale ATCC 9533 CCM 8377 at highest concentration measured after 72 to 120 hrs by alamar blue dye based broth microdilution assay; type: functional
[4] = tested on: Mycobacterium avium; assay: Antimycobacterial activity against Mycobacterium avium CNCTC My 330/88 after 14 days; type: functional; settings: CNCTC My 330/88, 336 h
How it was run: (§1)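 M. avium was tested by microdilution in Šula's semisynthetic medium, with compounds dissolved in DMSO and serially diluted from 1000 down to 1. Inoculum was a 1.0 McFarland suspension diluted 10-5. Plates were incubated at 37 °C and read at 14 and 21 days. […] Isoniazid and rifampicin served as standards.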

[5] = tested on: Lichtheimia corymbifera; assay: Antifungal activity against Lichtheimia corymbifera CCM 8077 at highest concentration measured after 24 to 48 hrs by alamar blue dye based broth microdilution assay; type: functional, organism-based
[6] = tested on: Mycobacterium tuberculosis; assay: Antimycobacterial activity against Mycobacterium tuberculosis H37Rv CNCTC My 331/88 after 14 days; type: functional; settings: H37Rv CNCTC My 331/88, 336 h
How it was run: (§2)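 M. tuberculosis strains (H37Rv and clinical MDR/XDR isolates) tested by microdilution in Šula's semisynthetic medium. Compounds were dissolved in DMSO and tested at 32 to 0.03 µM in twofold steps. Inoculum was a 1.0 McFarland suspension diluted 10-3. Plates were incubated at 37 °C and read at 14 and 21 days.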

[7] = tested on: Pichia kudriavzevii; assay: Antifungal activity against Candida krusei ATCC 6258 CCM8271 at highest concentration measured after 24 to 48 hrs by alamar blue dye based broth microdilution assay; type: functional, organism-based
[8] = tested on: Mycobacterium kansasii; assay: Antimycobacterial activity against Mycobacterium kansasii 6509/96 after 7 days; type: functional; settings: 6509/96, 168 h
How it was run: (§3)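 Microdilution in Šula's semisynthetic medium; compounds in DMSO at 32–0.03 µM. Inoculum from 1.0 McFarland suspension diluted 10-4. […] Isoniazid and rifampicin as reference drugs.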

[9] = tested on: Pseudomonas aeruginosa; assay: Antibacterial activity against Pseudomonas aeruginosa ATCC 27853 CCM 3955 at highest concentration measured after 24 to 48 hrs by alamar blue dye based broth microdilution assay; type: functional, organism-based
[10] = tested on: Staphylococcus epidermidis; assay: Antibacterial activity against Staphylococcus epidermidis at highest concentration measured after 24 to 48 hrs by alamar blue dye based broth microdilution assay; type: functional, organism-based
[11] = tested on: Mycobacterium kansasii; assay: Antimycobacterial activity against Mycobacterium kansasii CNCTC My 235/80 after 7 days; type: functional; settings: CNCTC My 235/80, 168 h; how it was run: as §3
[12] = tested on: Candida parapsilosis; assay: Antifungal activity against Candida parapsilosis ATCC 22019 CCM 8260 at highest concentration measured after 24 to 48 hrs by alamar blue dye based broth microdilution assay; type: functional, organism-based
[13] = Cytotoxicity against human HepG2 cells assessed as cell viability at 30 uM after 48 hrs by CellTiter 96 aqueous one solution assay relative to control; type: cell-based; settings: read-out: Activity
How it was run: (§4)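 HepG2 (DMEM, 10% FBS, 1 mM pyruvate) or A431 (DMEM, 10% FBS) seeded 10,000 cells/well, 24 h at 37 °C, 5% CO2, then 30 µM compound for 48 h. MTS reagent 60 min, absorbance 490 nm, background subtracted; 0.1% DMSO vehicle = 100%, 10% SDS = 0% viability.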

[14] = tested on: Staphylococcus aureus; assay: Antibacterial activity against methicillin-resistant Staphylococcus aureus subsp. aureus ATCC 43300 CCM 4750 at highest concentration measured after 24 to 48 hrs by alamar blue dye based broth microdilution assay; type: functional, organism-based
[15] = tested on: HepG2; assay: Cytotoxicity against human HepG2 cells assessed as reduction in cell viability after 48 hrs by CellTiter 96 aqueous one solution assay; type: cell-based; settings: HepG2, 48 h
[16] = tested on: Mycobacterium tuberculosis; assay: Antimycobacterial activity against Mycobacterium tuberculosis H37Rv CNCTC My 331/88 after 21 days; type: functional; settings: H37Rv CNCTC My 331/88, 504 h; how it was run: as §2
[17] = tested on: Mycobacterium kansasii; assay: Antimycobacterial activity against Mycobacterium kansasii 6509/96 after 14 days; type: functional; settings: 6509/96, 336 h; how it was run: as §3
[18] = Cytotoxicity against human A431 cells assessed as cell viability at 30 uM after 48 hrs by CellTiter 96 aqueous one solution assay relative to control; type: cell-based, A-431; settings: read-out: Activity; how it was run: as §4
[19] = tested on: Enterococcus faecalis; assay: Antibacterial activity against Enterococcus faecalis ATCC 29212 CCM 4224 at highest concentration measured after 24 to 48 hrs by alamar blue dye based broth microdilution assay; type: functional, organism-based
[20] = tested on: Mycobacterium kansasii; assay: Antimycobacterial activity against Mycobacterium kansasii 6509/96 after 21 days; type: functional; settings: 6509/96, 504 h; how it was run: as §3
[21] = tested on: Aspergillus flavus; assay: Antifungal activity against Aspergillus flavus CCM 8363 at highest concentration measured after 24 to 48 hrs by alamar blue dye based broth microdilution assay; type: functional, organism-based
[22] = tested on: Candida tropicalis; assay: Antifungal activity against Candida tropicalis ATCC 750 CCM 8264 at highest concentration measured after 24 to 48 hrs by alamar blue dye based broth microdilution assay; type: functional, organism-based
[23] = tested on: Klebsiella pneumoniae; assay: Antibacterial activity against Klebsiella pneumoniae at highest concentration measured after 24 to 48 hrs by alamar blue dye based broth microdilution assay; type: functional, organism-based
[24] = tested on: Mycobacterium avium; assay: Antimycobacterial activity against Mycobacterium avium CNCTC My 330/88 after 21 days; type: functional; settings: CNCTC My 330/88, 504 h; how it was run: as §1
[25] = tested on: Staphylococcus aureus; assay: Antibacterial activity against Staphylococcus aureus subsp. aureus ATCC 29213 CCM 4223 at highest concentration measured after 24 to 48 hrs by alamar blue dye based broth microdilution assay; type: functional, organism-based
[26] = tested on: Escherichia coli; assay: Antibacterial activity against Escherichia coli ATCC 25922 CCM 3954 at highest concentration measured after 24 to 48 hrs by alamar blue dye based broth microdilution assay; type: functional, organism-based
[27] = tested on: Serratia marcescens; assay: Antibacterial activity against Serratia marcescens at highest concentration measured after 24 to 48 hrs by alamar blue dye based broth microdilution assay; type: functional, organism-based
[28] = tested on: Mycobacterium kansasii; assay: Antimycobacterial activity against Mycobacterium kansasii CNCTC My 235/80 after 14 days; type: functional; settings: CNCTC My 235/80, 336 h; how it was run: as §3
[29] = tested on: Mycobacterium kansasii; assay: Antimycobacterial activity against Mycobacterium kansasii CNCTC My 235/80 after 21 days; type: functional; settings: CNCTC My 235/80, 504 h; how it was run: as §3
[30] = tested on: Aspergillus fumigatus; assay: Antifungal activity against Aspergillus fumigatus ATCC 204305 at highest concentration measured after 24 to 48 hrs by alamar blue dye based broth microdilution assay; type: functional, organism-based

SMILES: O=[N+]([O-])c1cc(CSc2nnc(-c3ccc(Cl)cc3)n2Cc2ccccc2)cc([N+](=O)[O-])c1
- IC50 [1]: > 30 µM
- Activity [2]: inactive
- Activity [3]: inactive
- MIC99 [4]: 250 µM (≈ 120 µg/mL)
- Activity [5]: inactive
- MIC99 [6]: 4 µM (≈ 1.93 µg/mL)
- Activity [7]: inactive
- MIC99 [8]: 8 µM (≈ 3.86 µg/mL)
- Activity [9]: inactive
- Activity [10]: inactive
- MIC99 [11]: 4 µM (≈ 1.93 µg/mL)
- Activity [12]: inactive
- viability at 48 h, 30 µM [13]: 104%
- Activity [14]: inactive
- IC50 [15]: > 30 µM
- MIC99 [16]: 4 µM (≈ 1.93 µg/mL)
- MIC99 [17]: 8 µM (≈ 3.86 µg/mL)
- viability at 48 h, 30 µM [18]: 73%
- Activity [19]: inactive
- MIC99 [20]: 8 µM (≈ 3.86 µg/mL)
- Activity [21]: inactive
- Activity [22]: inactive
- Activity [23]: inactive
- MIC99 [24]: 250 µM (≈ 120 µg/mL)
- Activity [25]: inactive
- Activity [26]: inactive
- Activity [27]: inactive
- MIC99 [28]: 8 µM (≈ 3.86 µg/mL)
- MIC99 [29]: 8 µM (≈ 3.86 µg/mL)
- Activity [30]: inactive

SMILES: COc1ccc(CSc2nnc(-c3cc([N+](=O)[O-])cc([N+](=O)[O-])c3)n2C)cc1
- IC50 [1]: > 30 µM
- Activity [2]: inactive
- Activity [3]: inactive
- MIC99 [4]: 16 µM (≈ 6.42 µg/mL)
- Activity [5]: inactive
- MIC99 [6]: 0.25 µM (≈ 0.1 µg/mL)
- Activity [7]: inactive
- MIC99 [8]: 2 µM (≈ 0.803 µg/mL)
- Activity [9]: inactive
- Activity [10]: inactive
- MIC99 [11]: 1 µM (≈ 0.401 µg/mL)
- Activity [12]: inactive
- viability at 48 h, 30 µM [13]: 107%
- Activity [14]: inactive
- IC50 [15]: > 30 µM
- MIC99 [16]: 0.5 µM (≈ 0.201 µg/mL)
- MIC99 [17]: 2 µM (≈ 0.803 µg/mL)
- viability at 48 h, 30 µM [18]: 104%
- Activity [19]: inactive
- MIC99 [20]: 2 µM (≈ 0.803 µg/mL)
- Activity [21]: inactive
- Activity [22]: inactive
- Activity [23]: inactive
- MIC99 [24]: 16 µM (≈ 6.42 µg/mL)
- Activity [25]: inactive
- Activity [26]: inactive
- Activity [27]: inactive
- MIC99 [28]: 2 µM (≈ 0.803 µg/mL)
- MIC99 [29]: 4 µM (≈ 1.61 µg/mL)
- Activity [30]: inactive

SMILES: O=[N+]([O-])c1cc(-c2nnc(SCc3ccc(Cl)cc3)n2Cc2ccccc2)cc(C(F)(F)F)c1
- IC50 [1]: > 30 µM
- Activity [2]: inactive
- Activity [3]: inactive
- MIC99 [4]: 250 µM (≈ 126 µg/mL)
- Activity [5]: inactive
- MIC99 [6]: 0.5 µM (≈ 0.252 µg/mL)
- Activity [7]: inactive
- MIC99 [8]: 0.5 µM (≈ 0.252 µg/mL)
- Activity [9]: inactive
- Activity [10]: inactive
- MIC99 [11]: 0.5 µM (≈ 0.252 µg/mL)
- Activity [12]: inactive
- viability at 48 h, 30 µM [13]: 68%
- Activity [14]: inactive
- IC50 [15]: > 30 µM
- MIC99 [16]: 0.5 µM (≈ 0.252 µg/mL)
- MIC99 [17]: 0.5 µM (≈ 0.252 µg/mL)
- viability at 48 h, 30 µM [18]: 121%
- Activity [19]: inactive
- MIC99 [20]: 0.5 µM (≈ 0.252 µg/mL)
- Activity [21]: inactive
- Activity [22]: inactive
- Activity [23]: inactive
- MIC99 [24]: 250 µM (≈ 126 µg/mL)
- Activity [25]: inactive
- Activity [26]: inactive
- Activity [27]: inactive
- MIC99 [28]: 0.5 µM (≈ 0.252 µg/mL)
- MIC99 [29]: 0.5 µM (≈ 0.252 µg/mL)
- Activity [30]: inactive

SMILES: O=[N+]([O-])c1cc(CSc2nnc(-c3ccccc3)n2-c2ccc(Cl)c(Cl)c2)cc([N+](=O)[O-])c1
- IC50 [1]: > 30 µM
- Activity [2]: inactive
- Activity [3]: inactive
- MIC99 [4]: 125 µM (≈ 62.8 µg/mL)
- Activity [5]: inactive
- MIC99 [6]: 1 µM (≈ 0.502 µg/mL)
- Activity [7]: inactive
- MIC99 [8]: 0.5 µM (≈ 0.251 µg/mL)
- Activity [9]: inactive
- Activity [10]: inactive
- MIC99 [11]: 0.5 µM (≈ 0.251 µg/mL)
- Activity [12]: inactive
- viability at 48 h, 30 µM [13]: 134%
- Activity [14]: inactive
- IC50 [15]: > 30 µM
- MIC99 [16]: 2 µM (≈ 1 µg/mL)
- MIC99 [17]: 1 µM (≈ 0.502 µg/mL)
- viability at 48 h, 30 µM [18]: 136%
- Activity [19]: inactive
- MIC99 [20]: 2 µM (≈ 1 µg/mL)
- Activity [21]: inactive
- Activity [22]: inactive
- Activity [23]: inactive
- MIC99 [24]: 125 µM (≈ 62.8 µg/mL)
- Activity [25]: inactive
- Activity [26]: inactive
- Activity [27]: inactive
- MIC99 [28]: 1 µM (≈ 0.502 µg/mL)
- MIC99 [29]: 2 µM (≈ 1 µg/mL)
- Activity [30]: inactive
